Results as given in PubChem BioAssay.
Calls of active or inactive are those of the source. Unless noted, no stated cut-off is given here; in the data, active means inhibition above about 30%; inactive means the rest.

Assays:
[1] = Her2 expression decrease, cell viability multiplex – SKBR3 breast tumor cells, AlphaScreen, ATP viability, primary screen (AID 461;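 active means Her2 level under about 52% in both replicate screens, with viability over 70% of control, limit read from the data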;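 on Her2 level: lower value means less Her2 protein in the cells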;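 on viability: percent of carrier control wells set as 100% viability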); conditions: SKBR3 Her2 protein level, 18-24 h, measured here: SKBR3 viability, ATP luminescence, at 10 µM
[2] = molecular target: Receptor tyrosine-protein kinase erbB-2 (Homo sapiens) (UniProt P04626); assay: as above; conditions: 18-24 h, at 10 µM, stronger effect = lower value
Sequence of Receptor tyrosine-protein kinase erbB-2 (Homo sapiens) (P04626 whole entry, looked up): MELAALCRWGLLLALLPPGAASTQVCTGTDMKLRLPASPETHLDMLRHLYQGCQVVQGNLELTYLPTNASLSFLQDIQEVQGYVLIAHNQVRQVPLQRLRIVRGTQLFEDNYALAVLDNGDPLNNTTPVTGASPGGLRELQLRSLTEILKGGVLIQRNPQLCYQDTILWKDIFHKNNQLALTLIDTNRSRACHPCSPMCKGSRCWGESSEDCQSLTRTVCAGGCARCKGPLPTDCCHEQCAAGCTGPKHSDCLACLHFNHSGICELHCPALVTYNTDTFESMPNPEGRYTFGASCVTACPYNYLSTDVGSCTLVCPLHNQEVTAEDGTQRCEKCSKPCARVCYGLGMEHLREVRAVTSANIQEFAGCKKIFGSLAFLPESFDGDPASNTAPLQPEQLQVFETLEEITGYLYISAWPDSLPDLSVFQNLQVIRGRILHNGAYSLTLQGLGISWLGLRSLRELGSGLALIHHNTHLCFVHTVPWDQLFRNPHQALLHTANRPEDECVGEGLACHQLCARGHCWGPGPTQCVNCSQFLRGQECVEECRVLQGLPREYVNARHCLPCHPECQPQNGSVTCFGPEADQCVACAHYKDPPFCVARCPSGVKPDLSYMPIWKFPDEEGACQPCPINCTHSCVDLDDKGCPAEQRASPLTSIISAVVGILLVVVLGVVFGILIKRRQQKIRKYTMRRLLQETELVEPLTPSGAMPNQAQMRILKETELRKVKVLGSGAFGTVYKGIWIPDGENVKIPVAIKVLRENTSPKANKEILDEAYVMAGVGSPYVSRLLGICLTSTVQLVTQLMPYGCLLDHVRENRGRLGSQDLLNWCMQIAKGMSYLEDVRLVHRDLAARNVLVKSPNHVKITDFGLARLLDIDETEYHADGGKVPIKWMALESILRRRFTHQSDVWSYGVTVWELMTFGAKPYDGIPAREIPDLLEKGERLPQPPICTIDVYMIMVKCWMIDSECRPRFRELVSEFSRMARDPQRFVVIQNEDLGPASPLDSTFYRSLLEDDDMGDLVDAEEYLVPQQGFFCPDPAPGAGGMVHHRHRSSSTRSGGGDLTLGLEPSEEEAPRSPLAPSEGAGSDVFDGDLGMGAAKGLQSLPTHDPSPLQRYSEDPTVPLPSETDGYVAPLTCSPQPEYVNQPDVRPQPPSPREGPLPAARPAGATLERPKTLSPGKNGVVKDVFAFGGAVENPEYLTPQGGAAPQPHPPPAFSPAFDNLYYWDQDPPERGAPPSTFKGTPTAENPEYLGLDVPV

[3] = reduced viability of SK-BR-3 breast cancer cells – cell-based, 24 h, human, pilot screen (AID 572;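 active means viability at or below 10% of carrier control in both of two separate runs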;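 further: compound exposure lasted between 18 and 24 h rather than exactly 24 h; 100% = carrier-treated control wells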); conditions: SK-BR-3 viability, CellTiter-Glo luminescence, at 10 µM, stronger effect = lower value
[4] = HUVEC growth inhibition – cell-based, human, primary screen (AID 575;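 active means viability at or below 30% in both replicate assays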;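 further: 100% = median of untreated cell wells with 0.1% DMSO on each plate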); conditions: HUVEC proliferation, CellTiter-Glo luminescence, 72 h; at 10 µM; stronger effect = lower value
Procedure, shortened: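 material = primary HUVEC, no more than 12 passages | input = 1250 cells per well | controls = vehicle and MePR control wells | measured by = CTG luminescence | times = 72 h compound incubation | format = collagen-coated 384-well format | read-out = % viability vs DMSO wells | doses = single 10 µM dose, 0.1% DMSO, from 5x medium stock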

[5] = H69AR cell proliferation blockers – human, duplicate replicates, primary screen (AID 580;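 active means viability at or under a set limit in both replicates, limit being median viability minus 3 SD, cut at about 48% in these data, passing the limit was not always enough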;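 further: 100% = mean luminescence of untreated wells and 0% = no signal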); conditions: H69AR lung tumor cells viability, ATP luminescence, 72 h; at 10 µM; stronger effect = lower value
[6] = MRP1 drug-resistance reversers in H69AR cells – cell-based, doxorubicin co-treatment, pilot screen (AID 601;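 active means viability loss from added drug above about 55%, and viability with drug at most 40%, in both replicates, limit read from the data, passing the limit was not always enough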); conditions: CellTiter-Glo, 72 h, at 10 µM; for differential viability (reversal): stronger effect = higher value
[7] = yeast transport mutant growth inhibition pilot in 384-well plates, post-Golgi transport modulator project (AID 636; in the data active means inhibition above about 31%); conditions: absorbance 615 nm, about 18 h, stronger effect = higher value
[8] = growth suppression of yeast trafficking mutant, preliminary HTS, modulators of trafficking downstream of Golgi apparatus project, 1536-format plate, OD 615 nm (AID 637); conditions: yeast transport mutant growth, absorbance 615 nm, 18 h; stronger effect = higher value
[9] = H69AR cells + 2 uM doxorubicin, measured here: viability with 2 uM doxorubicin, stronger effect = lower value
[10] = H69AR cells, compound alone cytotoxicity

Row | Compound | viability [1] [%] | Her2 level [2] | viability [3] | viability [4] | viability [5] | differential viability (reversal) ([6]; H69AR cells + 2 uM doxorubicin) | viability [6, 9] [%] | viability [6, 10] [%] | inhibition [7] | inhibition [8]
1 | C=CCN1C(=O)C2(c3ccccc31)C1CCCC=C1C(C#N)=C(N)C2(C#N)C#N (stereo not given) | 81 | 82% (inactive) | 81% (inactive) | 62.7% (inactive) | 76.4% (inactive) | -13.9% (inactive) | 90.3 | 76.4 | 2.53% (inactive) | 26.8% (inactive)
2 | C=CC(O)(C#CCN(CC)CC)c1ccccc1 (stereo not given) | 96.5 | 89% (inactive) | 96.5% (inactive) | 102% (inactive) | 99.9% (inactive) | 10.1% (inactive) | 89.9 | 99.9 | -2.03% (inactive) | -0.63% (inactive)
3 | O=C(CSc1nnc(-c2c[nH]c3ccccc23)o1)N(Cc1ccccc1)c1ccc(F)cc1 | 100 | 102% (inactive) | 100% (inactive) | 65.9% (inactive) | 82.4% (inactive) | -14.3% (inactive) | 96.6 | 82.4 | 2.53% (inactive) | 7.7% (inactive)
4 | CCOCCc1nnc(NC(=O)c2ccc(OC)c(OC)c2)s1 | 107 | 86% (inactive) | 107% (inactive) | 62.8% (inactive) | 94.4% (inactive) | -1.97% (inactive) | 96.4 | 94.4 | -6.4% (inactive) | -3.39% (inactive)
5 | O=C(Cn1nc(-c2ccc3c(c2)OCCO3)ccc1=O)Nc1ccc(N2CCOCC2)cc1 | 94 | 108% (inactive) | 94% (inactive) | 112% (inactive) | 110% (inactive) | 16.4% (inactive) | 93.2 | 110 | -3.03% (inactive) | 0.17% (inactive)
6 | O=c1[nH]c2c(s1)C(c1ccco1)C1C3CCC(C3)C1S2 (stereo not given) | 100 | 80% (inactive) | 100% (inactive) | 113% (inactive) | 78.8% (inactive) | -10.5% (inactive) | 89.3 | 78.8 | -3.29% (inactive) | 2.73% (inactive)
7 | CC(C)(C)Nc1nc(OCC(F)(F)F)nc(OCC(F)(F)F)n1 | 108 | 89% (inactive) | 108% (inactive) | 98.8% (inactive) | 89.1% (inactive) | -0.98% (inactive) | 90.1 | 89.1 | -5.26% (inactive) | -10.6% (inactive)
8 | c1ccc2c(c1)[nH]c1c(N3CCC4(CC3)OCCO4)ncnc12 | 96.5 | 77% (inactive) | 96.5% (inactive) | 65.2% (inactive) | 92.2% (inactive) | 5.46% (inactive) | 86.7 | 92.2 | -3.87% (inactive) | -3.87% (inactive)
9 | Cc1c2c(nc3nc4ccccc4n13)CC(C)(C)CC2=O | 130 | 100% (inactive) | 130% (inactive) | 91.1% (inactive) | 70.9% (inactive) | 36.9% (inactive) | 34 | 70.9 | -3.42% (inactive) | 4.43% (inactive)
10 | Cc1oc(-c2ccccc2)cc1C(N)=O | 103 | 78.5% (inactive) | 103% (inactive) | 92.3% (inactive) | 100% (inactive) | 20% (inactive) | 80.3 | 100 | -0.79% (inactive) | -2.9% (inactive)
11 | Cc1cc(=O)n(-c2ccc3ccccc3n2)[nH]1 | 105 | 101% (inactive) | 105% (inactive) | 53.6% (inactive) | 73.4% (inactive) | -2.73% (inactive) | 76.2 | 73.4 | -5.73% (inactive) | 11.1% (inactive)
12 | CCn1cc(C(=O)N2CCCC2)c(=O)c2cc(S(=O)(=O)N3CCOCC3)ccc21 | 116 | 99% (inactive) | 116% (inactive) | 92.2% (inactive) | 99.5% (inactive) | 1.21% (inactive) | 98.3 | 99.5 | -5.92% (inactive) | -6.51% (inactive)
13 | O=C1CCc2nc3sc4c(c3c(=O)n2N1)CCCC4 | 86.5 | 100% (inactive) | 86.5% (inactive) | 85.9% (inactive) | 91.3% (inactive) | 1.12% (inactive) | 90.2 | 91.3 | -1.05% (inactive) | -7.14% (inactive)
14 | CCOC(=O)c1[nH]c(C)c(C(=O)NCC2CCCO2)c1C (stereo not given) | 99 | 92% (inactive) | 99% (inactive) | 108% (inactive) | 101% (inactive) | 9.65% (inactive) | 91.3 | 101 | -2.47% (inactive) | -0.32% (inactive)
15 | COc1cc(-c2c(C#N)c(N)nc3c2CCCC3)cc(OC)c1OC | 89 | 72% (inactive) | 89% (inactive) | 74.2% (inactive) | 76.4% (inactive) | -9.71% (inactive) | 86.1 | 76.4 | -2.63% (inactive) | 3.39% (inactive)
16 | CSc1nc(C)cc(OCC(=O)N2CCOCC2)n1 | 130 | 112% (inactive) | 130% (inactive) | 99.2% (inactive) | 92.7% (inactive) | 2.54% (inactive) | 90.2 | 92.7 | -4.81% (inactive) | 5% (inactive)

Row | Compound | viability [1] [%] | Her2 level [2] | viability [3] | viability [4] | viability [5] | differential viability (reversal) ([6]; H69AR cells + 2 uM doxorubicin) | viability [6, 9] [%] | viability [6, 10] [%] | inhibition [7] | inhibition [8]
17 | C=CCOC(=O)C(C#N)c1nc2ccccc2nc1N1CCN(Cc2ccccc2)CC1 (stereo not given) | 94 | 79% (inactive) | 94% (inactive) | 77.7% (inactive) | 84.1% (inactive) | -9.45% (inactive) | 93.6 | 84.1 | -4.53% (inactive) | 2.3% (inactive)
18 | COC(=O)c1ccccc1NC(=O)CSc1nc2c(c(=O)n(C)c(=O)n2C)n1C | 86 | 124% (inactive) | 86% (inactive) | 101% (inactive) | 97% (inactive) | 3.48% (inactive) | 93.5 | 97 | 5.26% (inactive) | 26.5% (inactive)
19 | COc1ccc2c(c1OC)C(=O)N(c1ccc3c(c1)CCC3)C2=O | 96.5 | 100% (inactive) | 96.5% (inactive) | 90.3% (inactive) | 107% (inactive) | 12.6% (inactive) | 94.9 | 107 | -3.07% (inactive) | 25.7% (inactive)
20 | Cc1ccc(OC(=O)CCC(=O)OCCCC(F)(F)C(F)(F)F)cc1 | 102 | 104% (inactive) | 102% (inactive) | 91.2% (inactive) | 94.3% (inactive) | 3.79% (inactive) | 90.5 | 94.3 | -1.76% (inactive) | -1.64% (inactive)
21 | O=C(OCC#CCSc1nc2ccccc2o1)c1ccco1 | 112 | 84% (inactive) | 112% (inactive) | 80.4% (inactive) | 80.4% (inactive) | -1.78% (inactive) | 82.2 | 80.4 | -6.67% (inactive) | -7.7% (inactive)
22 | COc1ccc(-c2nnc(SCCC(=O)O)n2-c2ccccc2)cc1 | 113 | 96.5% (inactive) | 113% (inactive) | 96.1% (inactive) | 95.2% (inactive) | -2.17% (inactive) | 97.3 | 95.2 | -0.53% (inactive) | -0.49% (inactive)
23 | O=S(=O)(Nc1ncccn1)c1ccc(Nc2ncnc3ccccc23)cc1 | 97.5 | 93% (inactive) | 97.5% (inactive) | 81.2% (inactive) | 95.7% (inactive) | 1.15% (inactive) | 94.5 | 95.7 | -7.57% (inactive) | 3.11% (inactive)
24 | Cc1oc(-c2ccc(Cl)cc2)nc1CS(=O)CC(=O)NCCCN(C)C1CCCCC1 (stereo not given) | 91.5 | 101% (inactive) | 91.5% (inactive) | 66.3% (inactive) | 87.1% (inactive) | 10.8% (inactive) | 76.3 | 87.1 | -2.99% (inactive) | 5.56% (inactive)
25 | O=C(NCCO)c1cccc2c1C(=O)c1ccccc1-2 | 97.5 | 95.5% (inactive) | 97.5% (inactive) | 98.4% (inactive) | 101% (inactive) | 15.4% (inactive) | 85.8 | 101 | -6.4% (inactive) | -1.48% (inactive)
26 | O=C1c2oc3ccccc3c(=O)c2C(c2ccccn2)N1Cc1ccccc1 (stereo not given) | 91.5 | 110% (inactive) | 91.5% (inactive) | 95.6% (inactive) | 104% (inactive) | 9.52% (inactive) | 94.7 | 104 | 1.07% (inactive) | -8.87% (inactive)
27 | CC(=O)Nc1c(O)nc(SCC(=O)Nc2nnc(CC(C)C)s2)[nH]c1=O | 86.5 | 99.5% (inactive) | 86.5% (inactive) | 98.2% (inactive) | 93.6% (inactive) | -8.89% (inactive) | 102 | 93.6 | 3.2% (inactive) | 22.4% (inactive)
28 | O=C(Nc1ccccc1N1CCCCC1)c1ncoc1-c1ccc(F)cc1 | 115 | 109% (inactive) | 115% (inactive) | 78.1% (inactive) | 84.6% (inactive) | -1.2% (inactive) | 85.8 | 84.6 | -3.47% (inactive) | -2.86% (inactive)
29 | O=C(O)c1cccc(NS(=O)(=O)c2ccc3nnn(O)c3c2)c1 | 123 | 87% (inactive) | 123% (inactive) | 94.9% (inactive) | 102% (inactive) | 3.63% (inactive) | 98 | 102 | -4.27% (inactive) | 5.71% (inactive)
30 | C=C(C)Cn1c(N2CCN(CC)CC2)nc2c1c(=O)[nH]c(=O)n2C | 99.5 | 99.5% (inactive) | 99.5% (inactive) | 80% (inactive) | 85.7% (inactive) | -1.74% (inactive) | 87.5 | 85.7 | -1.07% (inactive) | 6.39% (inactive)
31 | CC(C)CC(c1nnnn1CC1CCCO1)N1CCN(Cc2ccc3c(c2)OCO3)CC1 (stereo not given) | 86.5 | 70% (inactive) | 86.5% (inactive) | 90% (inactive) | 96.7% (inactive) | 8.46% (inactive) | 88.2 | 96.7 | -6.08% (inactive) | -9.34% (inactive)
32 | CC1=C(C(N)=O)C(c2cccnc2)n2nc(SCc3ccccc3Cl)nc2N1 (stereo not given) | 79 | 94.5% (inactive) | 79% (inactive) | 87.6% (inactive) | 98.7% (inactive) | 14.7% (inactive) | 84 | 98.7 | -9.05% (inactive) | -3.77% (inactive)
